# Experimental data pooled from the literature.
# CHEK1: Serine/threonine-protein kinase Chk1 (CHEK1, Homo sapiens, UniProt O14757)
# SLC6A3: Sodium-dependent dopamine transporter (SLC6A3, Homo sapiens, UniProt Q01959)
# PRMT1: Protein arginine N-methyltransferase 1 (PRMT1, Homo sapiens, UniProt Q99873)
Structure (SMILES),target,assay,test system,setting,IC50
COc1cc(-c2ccc(-c3[nH]nc4c3Cc3cc(CNC5CCC(O)CC5)ccc3-4)cc2)ccc1O (centres unmarked),CHEK1,"enzyme activity, inhibitor",,,0.0594 µM
Cc1cc(-c2ccnc3cc(Cl)ccc23)ccc1O,"Toll-like receptor 8 (TLR8, Homo sapiens, UniProt Q9NR97)","reporter gene, antagonist",,,0.001 µM
COc1ccc(-c2nsc(NC(=O)[C@@H]3C[C@H]3C)c2C)cc1,"Metabotropic glutamate receptor 5 (GRM5, Homo sapiens, UniProt P41594)","calcium signal, antagonist",,,0.118 µM
Cc1ccc(NC(=O)c2ccc(C)c(C(F)(F)F)c2)cc1C#Cc1nn(C2CCC(O)CC2)c2ncnc(N)c12 (centres unmarked),"Discoidin domain-containing receptor 2 (DDR2, Homo sapiens, UniProt Q16832)","enzyme activity, inhibitor, radiometric",,,0.065 µM
O=S(=O)(O)OC[C@H]1O[C@@](COS(=O)(=O)O)(O[C@H]2O[C@H](COS(=O)(=O)O)[C@@H](OS(=O)(=O)O)[C@H](OS(=O)(=O)O)[C@H]2OS(=O)(=O)O)[C@@H](OS(=O)(=O)O)[C@@H]1OS(=O)(=O)O,"Coagulation factor XI (F11, Homo sapiens, UniProt P03951)","enzyme activity, inhibitor, absorbance",,pH 7.4,> 4000 µM
Clc1ccc(C(c2ccc(Cl)cc2)c2nnnn2CCCCN2CCC(Cc3ccccc3)CC2)cc1,SLC6A3,"transporter uptake, inhibitor",,,0.172 µM
N=C(N)c1ccc(-c2ccc(-c3ccc(C(=N)N)nc3)o2)cc1,PRMT1,"enzyme activity, inhibitor",,,9.5 µM
O=C(N[C@@H]1CC[C@@H](c2cccc(F)c2F)CN(CC(F)(F)F)C1=O)N1CCC(n2c(=O)[nH]c3ncccc32)CC1,"ATP-binding cassette sub-family C member 4 (ABCC4, Homo sapiens, UniProt O15439)","transporter uptake, inhibitor",HEK293,cell membranes,42.4 µM
COc1ccc(-c2ccccc2)cc1NS(=O)(=O)c1cc(Cl)cc(Cl)c1O,"ATP-citrate synthase (ACLY, Homo sapiens, UniProt P53396)","enzyme activity, inhibitor",,,0.46 µM
CCOc1ccc2c(-c3cc(C)nc(Nc4cc(OC)cc(C(F)(F)F)c4)n3)cnn2n1,"Dual specificity protein kinase CLK4 (CLK4, Homo sapiens, UniProt Q9HAZ1)","enzyme activity, inhibitor",,,> 10 µM
O=c1cc(-c2ccc(-c3[nH]nc4c3Cc3cc(O)ccc3-4)cc2)cc[nH]1,CHEK1,"enzyme activity, inhibitor",,,1.25 µM
CCN(CC)C(=S)SSC(=S)N(CC)CC,"Tyrosine-protein phosphatase non-receptor type 22 (PTPN22, Homo sapiens, UniProt Q9Y2R2)","enzyme activity, inhibitor, fluorescence",,pH 6.5,47 µM
OCc1ccc(-c2ccc(-c3[nH]nc4c3Cc3cc(O)ccc3-4)cc2)cc1,CHEK1,"enzyme activity, inhibitor",,,> 10 µM
CC/C=C\C/C=C\C/C=C\C/C=C\C/C=C\CCCC(=O)O,"DNA topoisomerase 1 (TOP1, Homo sapiens, UniProt P11387)","enzyme activity, inhibitor",,,20 µM
C/C(=N\O)c1ccc(-c2ccc(O)c(Cl)c2)c(Cl)c1O,"Solute carrier family 2, facilitated glucose transporter member 1 (SLC2A1, Homo sapiens, UniProt P11166)","transporter uptake, inhibitor, radiometric",,,7 µM
c1ccc(CCC2CCN(CCCn3nnnc3C(c3ccccc3)c3ccccc3)CC2)cc1,SLC6A3,"transporter uptake, inhibitor",,,0.726 µM
COc1cc(-c2ccc3c(c2)Nc2ncccc2NC3=O)ccc1[N+](=O)[O-],CHEK1,"enzyme activity, inhibitor",,,> 10 µM
Fc1ccc(C(c2ccc(F)cc2)c2nnnn2CCCCN2CCC(Cc3ccccc3)CC2)cc1,SLC6A3,"transporter uptake, inhibitor",,,0.0579 µM
COc1cc(-c2ccc3c(c2)Nc2ccc(NC(=O)c4cc[nH]n4)cc2NC3=O)ccc1[N+](=O)[O-],CHEK1,"enzyme activity, inhibitor",,,0.00906 µM
N=C(NCCCO)NCCCSC[C@H]1O[C@@H](n2cnc3c(NCCCc4ccccc4)ncnc32)[C@H](O)[C@@H]1O,PRMT1,"enzyme activity, inhibitor, fluorescence",,,4.9 µM
